This is an account of results in the RNAGym collection of RNA variant scans (doi:10.1002/anie.201605470).

B1: Osa-1-4 twister ribozyme (parent)
chain: CCGCCUAACACUGCCAAUGCCGGUCCCAAGCCCGGAUAAAAGUGGAGGGGGCGG

The variants in this data set derive from B1. Briefly: self-cleavage, relative activity (ratio to wild type); higher = more cleavage; co-transcriptional. The procedure, abridged:
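In vitro transcription at 37 °C for 2 h allowed the twister ribozyme to cleave itself as it was made. Its 54-nucleotide Oryza sativa template had been synthesised with 97 % wild-type base and 1 % of each other base at the 48 positions downstream of the cleavage site. A template-switching oligonucleotide was used for reverse transcription, followed by PCR amplification and deep sequencing. Whether reads carried upstream sequence set the cleavage status, and relative activity is the fraction cleaved normalised to wild type.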
With G53U G54A, the self-cleavage stood at 0.25.
In the case of G53U G54U, the self-cleavage amounted to 0.46.
With G53U G54C, the self-cleavage stood at 0.14.
To C52U G35C belongs 0.63; to C52U G35A, 0.96; to C52U G35U, 0.99.
For G53A U18G the value was 0.65; for G53A U18A, 0.8.
For G53A U18C the value was 0.83.
For C52G U18C, the self-cleavage was determined as 0.93.
To C52G U18A belongs 0.91.
To C52G U18G belongs 0.86; to C52U G22U, 0.88.
To C52U G22A belongs 0.91; to C52U G22C, 0.17.
In the case of C52G U12A, the self-cleavage turned out to be 0.85.
For C52G U12G the value was 0.32; for C52G U12C, 0.58.
To C52U G44U belongs 1.02.
For C52U G44A the value was 1; for C52U G44C, 1.05.
Turning to C52G G50A, the self-cleavage turned out to be 0.85.
Take C52G G50U: the self-cleavage came out at 0.24.
To C52G G50C belongs 0.09; to G54A U24A, 0.13.
On to G54A U24C, for which the self-cleavage was 0.13.
To G54A U24G belongs 0.03.
G54U U24G: the self-cleavage turned out to be 0.04.
To G54U U24C belongs 0.23; to G54U U24A, 0.34.
Take G54C U43A: the self-cleavage came out at 0.86.
To G54C U43G belongs 0.76; to G54C U43C, 0.6; to G54C U37C, 1.02.
For G54C U37A the value was 0.71; for G54C U37G, 1.03.
For C52G U43A the value was 0.9; for C52G U43C, 0.55.
For the variant C52G U43G, the self-cleavage came out at 0.65.
On to C52U G50U, for which the self-cleavage was 0.98.
To C52U G50C belongs 0.57.
Turning to C52U G50A, the self-cleavage came out at 0.97.
For C52U the value was 1.03; for G53C U37C, 0.11; for G53C U37A, 0.06.
For G53C U37G the value was 0.15; for C52U G47U, 0.4.
To C52U G47C belongs 0.12; to C52U G47A, 0.45; to G53A U43A, 0.64.
With G53A U43C, the self-cleavage is 0.43.
To G53A U43G belongs 0.37; to C52U G45A, 0.54; to C52U G45U, 0.17.
Take C52U G45C: the self-cleavage was found to be 0.07.
For C52U G34C the value was 0.65.
For the variant C52U G34A, the self-cleavage came out at 0.93.
To C52U G34U belongs 0.85.
To G54C U24G belongs 0.02; to G54C U24A, 0.07; to G54C U24C, 0.11.
To C52U G13C belongs 0.01; to C52U G13U, 0.05; to C52U G13A, 0.14.
Turning to C52G U24A, the self-cleavage stood at 0.23.
For C52G U24G the value was 0.06; for C52G U24C, 0.22.
For G53U the value was 0.56; for G53C, 0.13.
For G53A the value was 0.93.
As to G54U U18G, the self-cleavage stood at 0.73.
To G54U U18C belongs 0.95.
For G54U U18A the value was 0.9; for G53C U18A, 0.09.
G53C U18C: the self-cleavage amounted to 0.1.
With G53C U18G, the self-cleavage stood at 0.14.
With G54A U12C, the self-cleavage is 0.56.
To G54A U12G belongs 0.28; to G54A U12A, 0.48.
To C52U U37C belongs 1.07.
To C52U U37G belongs 1.06; to C52U U37A, 0.84; to G53U U37C, 0.55.
On to G53U U37A, for which the self-cleavage came out at 0.32.
For G53U U37G the value was 0.61; for G53A U12A, 0.28; for G53A U12G, 0.18.
For G53A U12C, the self-cleavage was 0.37.
With C52U G42U, the self-cleavage worked out at 0.13.
For C52U G42C the value was 0.39.
To C52U G42A belongs 0.91; to C52U G30C, 0.04; to C52U G30A, 0.04.
To C52U G30U belongs 0.04.
For C52G G54C, the self-cleavage is 0.91.
For C52G G54A the value was 0.81; for C52G G54U, 0.97; for G53C U12C, 0.05.
For G53C U12G the value was 0.04; for G53C U12A, 0.07.
To G54C U18C belongs 0.91; to G54C U18A, 0.85.
For the variant G54C U18G, the self-cleavage turned out to be 0.77.
For G54C the value was 1; for G54U, 1; for G54A, 1.
To C52U G48U belongs 0.11.
To C52U G48C belongs 0.11.
